Our source for the log virus titer change values is PubChem BioAssay AID504830 (Southern Research Specialized Biocontainment Screening …, 2011).

The subject of the test is HEp-2 cells, RSV plaque reduction, virus titer. Kind of test: RSV plaque-forming yield inhibition – cell-based, plaque reduction (AID 504830). Particulars: at 25 µM; hits give low values. The method in brief:
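Signal: HEp-2 plaque titration, 1% Avicel overlay, six days, neutral red stain / Assay system: RSV Long-infected HEp-2 cells / Timing: 48 h compound exposure at 37 °C after infection / Reagent: RSV Long strain at MOI 0.1, 2 h infection / Doses: post-infection compound, 0.5% DMSO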
For the compound `COc1ccc(C)c(NC(=O)[C@@H]2CCCN2S(=O)(=O)c2cccc3cccnc23)c1`, the log virus titer change is -1.
With `Cc1ccc(NC(=O)C2CCCN2S(=O)(=O)c2cccc3cccnc23)c(C)c1` (centres undefined), the log virus titer change is -2.1.
The figure for `Cc1ccc(C)c(NC(=O)[C@@H]2CCCN2S(=O)(=O)c2cccc3cccnc23)c1` is -2.
The figure for `Cc1ccc(NC(=O)[C@@H]2CCCN2S(=O)(=O)c2cccc3cccnc23)c(C)c1` is -1.
